Consider one compound from ChEMBL document CHEMBL3808369, “Identification of Cyproheptadine as an Inhibitor of SET Domain Containing Lysine Methyltransferase 7/9 (Set7/9) That Regulates Estrogen-Dependent Transcription” (J Med Chem, 2016).

Each structure is given as a SMILES string. Active and inactive are the calls of the source. No cut-off for these calls is given here.

Series [1] deals with T1, Histone-lysine N-methyltransferase SETD7 (Homo sapiens) (UniProt Q8WTS6).
T1 sequence (whole entry): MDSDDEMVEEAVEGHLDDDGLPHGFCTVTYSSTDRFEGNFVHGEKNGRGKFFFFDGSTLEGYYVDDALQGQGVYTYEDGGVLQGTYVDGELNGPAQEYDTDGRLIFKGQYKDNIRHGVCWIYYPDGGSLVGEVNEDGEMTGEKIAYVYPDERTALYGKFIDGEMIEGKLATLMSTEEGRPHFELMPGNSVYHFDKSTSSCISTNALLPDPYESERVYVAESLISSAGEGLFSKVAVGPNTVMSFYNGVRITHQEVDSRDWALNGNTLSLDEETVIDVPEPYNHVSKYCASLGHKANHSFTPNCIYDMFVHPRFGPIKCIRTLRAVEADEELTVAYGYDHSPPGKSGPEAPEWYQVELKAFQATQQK
The series is described as follows: Inhibition of recombinant his-tagged Set7/9 (unknown origin) expressed in Escherichia coli BL21 (DE3) using GST-fused histone H3 (1 to 57 residues) as substrate preincubated for 1 hr followed by substrate addition measured after 1 hr by Western blot analysis. In a few lines:
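His-Set7/9 (0.2 μg/μL) preincubated with or without inhibitor in HMT buffer for 1 h. Then 1 mM SAM and 0.01 μg/μL GST-histone H3 (1−57) were added and incubated 1 h at 37 °C. Reactions were stopped in SDS loading buffer and immunoblotted with an anti-H3K4me1 antibody.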
Background: Immunoblotting shows a protein as a band on a membrane.

The test system of another series is MCF7. The series is described as follows: Antitumor activity against Fucci introduced human MCF7 cells xenografted in Balb/c-nu/nu mouse at 20 mg/kg, ip qd administered as continuous dose for 8 days measured every 3 to 4 days until day 15. Format: functional, organism-based. In a few lines:
(§1)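 Female Balb/C-nu/nu mice, 7 weeks old, each inoculated with about 2 × 10^7 Fucci-MCF7 cells in the mammary gland. Dosing started when tumors reached about 100 mm3, 13 days after inoculation. 20 mg/kg given ip once daily, days 1–8, in saline with 10% ethanol; a vehicle group ran alongside. Caliper tumor volume (a2b)/2 and body weight were recorded every 3 or 4 days to day 15. Six mice per group, mean ± SE.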
For orientation: In xenograft studies the graft and the host belong to different species.

The next series has as its system Mus musculus. The series is described as follows: Effect on body weight in Balb/c-nu/nu mouse xenografted with Fucci introduced human MCF7 cells at 20 mg/kg, ip qd administered as continuous dose for 8 days measured every 3 to 4 days until day 15. It is filed as ADME, organism-based. The settings on record: in vivo. In a few lines:
as §1

In series [2] the target is T1, Histone-lysine N-methyltransferase SETD7 (Homo sapiens). The series is described as follows: Inhibition of Set7/9 in human MCF7 cells assessed as reduction of ERalpha expression after 48 hrs by immunoblotting analysis. It is filed as cell-based. In a few lines: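 MCF7 cells (1 × 10^5 per well) treated either with a concentration series for 48 h or with 43 μM over a time course. RIPA-sonicated lysates were immunoblotted for ERα with enhanced chemiluminescence readout.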

The target is the same in series [3]. The series is described as follows: Non competitive inhibition of recombinant Set7/9 (unknown origin) expressed in Escherichia coli BL21 (DE3) using Ac-KRSK-MCA peptide as substrate and varying SAM preincubated for 1 hr followed by substrate addition measured after 15 mins by Lineweaver-Burk plot analysis. In a few lines:
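His6-tagged Set7/9 purified by Ni2+ affinity from E. coli BL21(DE3) after induction with 0.1 mM IPTG at 18 °C for 24 h. Kinetics were run in a fluorogenic HMT assay using Ac-KRSK-MCA peptide, with either SAM or peptide concentration varied. Initial velocities were analysed by Lineweaver–Burk plot, four independent assays.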

Series [4] has as its target T2, Histone-lysine N-methyltransferase SUV39H1 (Homo sapiens) (UniProt O43463).
T2 sequence (whole entry): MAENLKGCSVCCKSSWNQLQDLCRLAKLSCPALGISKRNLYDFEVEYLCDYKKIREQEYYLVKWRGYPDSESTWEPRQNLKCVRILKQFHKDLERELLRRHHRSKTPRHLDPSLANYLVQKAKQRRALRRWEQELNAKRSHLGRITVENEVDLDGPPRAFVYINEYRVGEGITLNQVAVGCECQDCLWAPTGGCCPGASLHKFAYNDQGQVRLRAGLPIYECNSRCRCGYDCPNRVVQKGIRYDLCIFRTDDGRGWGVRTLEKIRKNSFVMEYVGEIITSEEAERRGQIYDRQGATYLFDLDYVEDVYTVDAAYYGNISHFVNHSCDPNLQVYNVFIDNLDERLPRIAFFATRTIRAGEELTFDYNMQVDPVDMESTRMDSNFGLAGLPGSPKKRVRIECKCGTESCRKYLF
The series is described as follows: Inhibition of Suv39h1 (unknown origin) by ELISA.

The target of series [5] is T1, Histone-lysine N-methyltransferase SETD7 (Homo sapiens). The series is described as follows: Inhibition of Set7/9 in human MCF7 cells assessed as suppression of beta-estradiol-induced pS2 mRNA expression at 14 to 43 uM preincubated for 24 hrs followed by beta-estradiol addition measured after 24 hrs by RT-PCR analysis.

As for `CN1CCC(=C2c3ccccc3C=Cc3ccccc32)CC1` [CYPROHEPTADINE], the inhibition entry in series [1], in series [3], in series [4] and in series [5] was “Active” in each case. The TGI entry in the series on MCF7 was “Active”. For the same compound, the Activity entry in the series with Mus musculus is “Non-toxic”. Moreover, in series [2], the inhibition entry is “Dose-dependent effect”.
